Measurements: ChEMBL document CHEMBL1667743, “Functional in vivo imaging of cysteine cathepsin activity in murine model of inflammation” (Bioorg Med Chem, 2011)

Tests used:
[1] = substrate: CCN(CC)c1ccc2nc3ccc(/N=N/c4ccc(N(C)CCCC(=O)NCCNC(=O)[C@H](CCNC(=O)CCCCCN5/C(=C\C=C\C=C\C=C\C6N(CC)c7ccc(S(=O)(=O)O)cc7C6(C)C)C(C)(C)c6cc(S(=O)(=O)[O-])ccc65)NC(=O)[C@H](CC5CCCCC5)NC(=O)N5CCOCC5)cc4)cc3[n+](-c3ccccc3)c2c1; test: (§1) Activity at recombinant cathepsin S
Procedure, shortened: (§2)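 Active-site-titrated (E-64) recombinant human cathepsins B, L, S and in-house cathepsin K, 10 nM final in pH 6.5 acetate/HEPES buffer with 300 mM NaCl, 0.001% Pluronic and L-cysteine; DMSO-dissolved Cy7/BHQ-3 quenched substrate 0.8–40 µM final (DMSO ≤1%); fluorescence read at 25 °C (λex 710, λem 767 nm); steady-state data fitted by non-linear least squares to Michaelis–Menten with substrate inhibition.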

[2] = substrate: CC(C)(C)OC(=O)NCC[C@H](NC(=O)[C@H](CC1CCCCC1)NC(=O)N1CCOCC1)C(=O)NCCNC(=O)OCC1c2ccccc2-c2ccccc21; test: as §1; procedure, shortened: as §2
[3] = substrate: CCN(CC)c1ccc2nc3ccc(/N=N/c4ccc(N(C)CCCC(=O)NCCNC(=O)[C@H](CCNC(=O)CCCCCN5/C(=C\C=C\C=C\C=C\C6N(CC)c7ccc(S(=O)(=O)O)cc7C6(C)C)C(C)(C)c6cc(S(=O)(=O)[O-])ccc65)NC(=O)[C@H](CC5CCCCC5)NC(=O)N5CCOCC5)cc4)cc3[n+](-c3ccccc3)c2c1; test: (§3) Ratio of Kcat/Km for recombinant cathepsin S; procedure, shortened: as §2
[4] = substrate: CC(C)(C)OC(=O)NCC[C@H](NC(=O)[C@H](CC1CCCCC1)NC(=O)N1CCOCC1)C(=O)NCCNC(=O)OCC1c2ccccc2-c2ccccc21; test: as §3; procedure, shortened: as §2
[5] = substrate: CCN(CC)c1ccc2nc3ccc(/N=N/c4ccc(N(C)CCCC(=O)NCCNC(=O)[C@H](CCNC(=O)CCCCCN5/C(=C\C=C\C=C\C=C\C6N(CC)c7ccc(S(=O)(=O)O)cc7C6(C)C)C(C)(C)c6cc(S(=O)(=O)[O-])ccc65)NC(=O)[C@H](CC5CCCCC5)NC(=O)N5CCOCC5)cc4)cc3[n+](-c3ccccc3)c2c1; test: (§4) Activity at recombinant cathepsin L; procedure, shortened: as §2
[6] = substrate: CC(C)(C)OC(=O)NCC[C@H](NC(=O)[C@H](CC1CCCCC1)NC(=O)N1CCOCC1)C(=O)NCCNC(=O)OCC1c2ccccc2-c2ccccc21; test: as §4; procedure, shortened: as §2
[7] = substrate: CCN(CC)c1ccc2nc3ccc(/N=N/c4ccc(N(C)CCCC(=O)NCCNC(=O)[C@H](CCNC(=O)CCCCCN5/C(=C\C=C\C=C\C=C\C6N(CC)c7ccc(S(=O)(=O)O)cc7C6(C)C)C(C)(C)c6cc(S(=O)(=O)[O-])ccc65)NC(=O)[C@H](CC5CCCCC5)NC(=O)N5CCOCC5)cc4)cc3[n+](-c3ccccc3)c2c1; test: (§5) Ratio of Kcat/Km for recombinant cathepsin L; procedure, shortened: as §2
[8] = substrate: CC(C)(C)OC(=O)NCC[C@H](NC(=O)[C@H](CC1CCCCC1)NC(=O)N1CCOCC1)C(=O)NCCNC(=O)OCC1c2ccccc2-c2ccccc21; test: as §5; procedure, shortened: as §2
[9] = substrate: CC(C)(C)OC(=O)NCC[C@H](NC(=O)[C@H](CC1CCCCC1)NC(=O)N1CCOCC1)C(=O)NCCNC(=O)OCC1c2ccccc2-c2ccccc21; test: Activity at recombinant cathepsin K; procedure, shortened: as §2
[10] = substrate: CC(C)(C)OC(=O)NCC[C@H](NC(=O)[C@H](CC1CCCCC1)NC(=O)N1CCOCC1)C(=O)NCCNC(=O)OCC1c2ccccc2-c2ccccc21; test: Ratio of Kcat/Km for recombinant cathepsin K; procedure, shortened: as §2

B1: Cathepsin S (Homo sapiens), P25774 (protein)
chain: MKRLVCVLLVCSSAVAQLHKDPTLDHHWHLWKKTYGKQYKEKNEEAVRRLIWEKNLKFVMLHNLEHSMGMHSYDLGMNHLGDMTSEEVMSLMSSLRVPSQWQRNITYKSNPNRILPDSVDWREKGCVTEVKYQGSCGACWAFSAVGALEAQLKLKTGKLVSLSAQNLVDCSTEKYGNKGCNGGFMTTAFQYIIDNKGIDSDASYPYKAMDQKCQYDSKYRAATCSKYTELPYGREDVLKEAVANKGPVSVGVDARHPSFFLYRSGVYYEPSCTQNVNHGVLVVGYGDLNGKEYWLVKNSWGHNFGEEGYIRMARNKGNHCGIASFPSYPEI
Km [1]: 25 µM | Km [2]: 1.3 µM | kcat/Km [3]: 14200 M⁻¹ s⁻¹ | kcat/Km [4]: 15100 M⁻¹ s⁻¹

B2: Procathepsin L (Homo sapiens), P07711 (protein)
chain: MNPTLILAAFCLGIASATLTFDHSLEAQWTKWKAMHNRLYGMNEEGWRRAVWEKNMKMIELHNQEYREGKHSFTMAMNAFGDMTSEEFRQVMNGFQNRKPRKGKVFQEPLFYEAPRSVDWREKGYVTPVKNQGQCGSCWAFSATGALEGQMFRKTGRLISLSEQNLVDCSGPQGNEGCNGGLMDYAFQYVQDNGGLDSEESYPYEATEESCKYNPKYSVANDTGFVDIPKQEKALMKAVATVGPISVAIDAGHESFLFYKEGIYFEPDCSSEDMDHGVLVVGYGFESTESDNNKYWLVKNSWGEEWGMGGYVKMAKDRRNHCGIASAASYPTV
Km [5]: 280 µM | Km [6]: 840 µM | kcat/Km [7]: 187 M⁻¹ s⁻¹ | kcat/Km [8]: 7070 M⁻¹ s⁻¹

B3: Cathepsin K (Homo sapiens), P43235 (protein)
chain: MWGLKVLLLPVVSFALYPEEILDTHWELWKKTHRKQYNNKVDEISRRLIWEKNLKYISIHNLEASLGVHTYELAMNHLGDMTSEEVVQKMTGLKVPLSHSRSNDTLYIPEWEGRAPDSVDYRKKGYVTPVKNQGQCGSCWAFSSVGALEGQLKKKTGKLLNLSPQNLVDCVSENDGCGGGYMTNAFQYVQKNRGIDSEDAYPYVGQEESCMYNPTGKAAKCRGYREIPEGNEKALKRAVARVGPVSVAIDASLTSFQFYSKGVYYDESCNSDNLNHAVLAVGYGIQKGNKHWIIKNSWGENWGNKGYILMARNKNNACGIANLASFPKM
Km [9]: 89 µM | kcat/Km [10]: 187 M⁻¹ s⁻¹
